Measured values: ChEMBL document CHEMBL1121364, “Nucleoside conjugates as potential antitumor agents. 3. Synthesis and antitumor activity of 1-(beta-D-arabinofuranosyl)cytosine conjugates of corticosteroids” (1980)

Experiments:
L1210 [1] = assay: Antitumor activity in the mice with intraperitoneal implanted L1210 lymphoid leukemia at the dose of 75 mg/kg/day x 5 was determined as mean survival of treated group compared to untreated; 17.5/9.5; assay type: functional, Mus musculus
L1210 [2] = assay: Antitumor activity in the mice with intraperitoneal implanted L1210 lymphoid leukemia at the dose of 50 mg/kg/day x 5 was determined as mean survival of treated group compared to untreated; 16/9.5; assay type: functional, Mus musculus
Method in brief: (§1)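 C3D2F1/J female mice (C3H/HeJ female × DBA/2J male), groups of six to eight, average weight 25 g. Inoculated ip with 1 × 10^6 L1210 ascites cells taken from DBA/2Ha donor mice bearing 3-5 day old tumors. Compounds were dissolved in 0.154 N NaOH, neutralized with 0.154 N HCl (final 0.9% NaCl), and given ip daily for 5 days from 24 h post-implant. Median survival T/C; ILS = (T/C − 1) × 100; 30-day survivors counted.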

L1210 [3] = assay: Antitumor activity in the mice with intraperitoneal implanted L1210 lymphoid leukemia at the dose of 100 mg/kg/day x 5 was determined as mean survival of treated group compared to untreated; 7/11; assay type: functional, Mus musculus; method in brief: as §1
L1210 [4] = assay: Antitumor activity in the mice with intraperitoneal implanted L1210 lymphoid leukemia at the dose of 25 mg/kg/day x 5 was determined as mean survival of treated group compared to untreated; 14/8.5; assay type: functional, Mus musculus; method in brief: as §1
L1210 [5] = assay: Antitumor activity in the mice with intraperitoneal implanted L1210 lymphoid leukemia at the dose 100 mg/kg/day x 5 was determined as percentage increase in the life span as compared with control tumor bearers; assay type: functional; details: Mus musculus, L1210, ip
Method in brief: (§2)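 Female C3D2F1/J mice (C3H/HeJ × DBA/2J), groups of six to eight, average weight 25 g. Each mouse got 1 × 10^6 L1210 ascites cells ip, taken from DBA/2Ha donor mice bearing 3-5 day tumors. Compound was dissolved in 0.154 N NaOH and neutralized with 0.154 N HCl (final 0.9% NaCl). Dosed ip daily ×5, starting 24 h after implant. Recorded body weight change on day 8, survival range, median survival and 30-day survivors. ILS = (T/C − 1) × 100.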

L1210 [6] = assay: Antitumor activity in mice with intraperitoneal implanted L1210 lymphoid leukemia at the dose 75 mg/kg/day x 5 was determined as weight change (g/mouse) on 8th day; assay type: functional
Method in brief: (§3)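 C3D2F1/J female mice (C3H/HeJ × DBA/2J), groups of six to eight, average 25 g, inoculated ip with 1 × 10^6 L1210 ascites cells taken from DBA/2Ha donor mice carrying 3-5 day tumors. Compound dissolved in 0.154 N NaOH, then neutralized with 0.154 N HCl to give 0.9% NaCl. Given ip daily for 5 consecutive days starting 24 h after implantation. Body weight change per mouse recorded on day 8.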

L1210 [7] = assay: In Vitro evaluation for the antiproliferative activity by observing the growth inhibition of L1210 lymphoid leukemia cells in culture at 72 hour; assay type: functional, Mus musculus
Method in brief: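 Growth of L1210 lymphoid leukemia cells in culture measured by Trypan blue exclusion of viable cells after 72 h of drug exposure. ED50 is the concentration giving 50% growth inhibition. In some runs the compound was first preincubated in medium at 37 °C for 24 or 48 h before the assay.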

L1210 [8] = assay: Antitumor activity in mice with intraperitoneal implanted L1210 lymphoid leukemia at the dose 25 mg/kg/day x 5 was determined as weight change (g/mouse) on 8th day; assay type: functional; method in brief: as §3
L1210 [9] = assay: Antitumor activity in mice with intraperitoneal implanted L1210 lymphoid leukemia at the dose 50 mg/kg/day x 5 was determined as weight change (g/mouse) on 8th day; assay type: functional; method in brief: as §3
L1210 [10] = assay: Antitumor activity in the mice with intraperitoneal implanted L1210 lymphoid leukemia at the dose 100 mg/kg/day x 5 was determined and number of animals survived on 30 th day were reported; 0/6; assay type: functional, Mus musculus; method in brief: as §2
L1210 [11] = assay: Antitumor activity in the mice with intraperitoneal implanted L1210 lymphoid leukemia at the dose 25 mg/kg/day x 5 was determined and number of animals survived on 30 th day were reported; 0/8; assay type: functional, Mus musculus; method in brief: as §2
L1210 [12] = assay: Antitumor activity in the mice with intraperitoneal implanted L1210 lymphoid leukemia at the dose 50 mg/kg/day x 5 was determined as Survival time in days; Range is 14-17 days; assay type: functional, Mus musculus; method in brief: as §2
L1210 [13] = assay: Antitumor activity in the mice with intraperitoneal implanted L1210 lymphoid leukemia at the dose 50 mg/kg/day x 5 was determined and number of animals survived on 30 th day were reported; 0/8; assay type: functional, Mus musculus; method in brief: as §2
L1210 [14] = assay: Antitumor activity in the mice with intraperitoneal implanted L1210 lymphoid leukemia at the dose 75 mg/kg/day x 5 was determined and number of animals survived on 30 th day were reported; 0/8; assay type: functional, Mus musculus; method in brief: as §1
L1210 [15] = assay: Antitumor activity in the mice with intraperitoneal implanted L1210 lymphoid leukemia at the dose 50 mg/kg/day x 5 was determined as percentage increase in the life span as compared with control tumor bearers; assay type: functional; details: Mus musculus, L1210, ip; method in brief: as §1
L1210 [16] = assay: Antitumor activity in the mice with intraperitoneal implanted L1210 lymphoid leukemia at the dose 75 mg/kg/day x 5 was determined as percentage increase in the life span as compared with control tumor bearers; assay type: functional; details: Mus musculus, L1210, ip; method in brief: as §1
L1210 [17] = assay: Antitumor activity in the mice with intraperitoneal implanted L1210 lymphoid leukemia at the dose 100 mg/kg/day x 5 was determined as Survival time in days; Range is 7-8 days; assay type: functional, Mus musculus; method in brief: as §2
L1210 [18] = assay: Antitumor activity in the mice with intraperitoneal implanted L1210 lymphoid leukemia at the dose 75 mg/kg/day x 5 was determined as Survival time in days; Range is 14-18 days; assay type: functional, Mus musculus; method in brief: as §1
L1210 [19] = assay: Antitumor activity in the mice with intraperitoneal implanted L1210 lymphoid leukemia at the dose 25 mg/kg/day x 5 was determined as Survival time in days; Range is 12-18 days; assay type: functional, Mus musculus; method in brief: as §2
L1210 [20] = assay: Antitumor activity in the mice with intraperitoneal implanted L1210 lymphoid leukemia at the dose 25 mg/kg/day x 5 was determined as percentage increase in the life span as compared with control tumor bearers; assay type: functional; details: Mus musculus, L1210, ip; method in brief: as §2

## C[C@]12CCC(=O)C=C1CC[C@H]1[C@@H]3CC[C@](O)(C(=O)COP(=O)(O)OC[C@H]4O[C@@H](n5ccc(N)nc5=O)[C@@H](O)[C@@H]4O)[C@@]3(C)C[C@H](O)[C@@]12F
L1210 [1]
  Survival time: 17.5 days
L1210 [2]
  T/C: 16
L1210 [3]
  T/C: 7
L1210 [4]
  T/C: 14
L1210 [5]
  ILS at 100 mg/kg/day: -36%
L1210 [6]
  Weight change: 0.52 g mouse-1
L1210 [7]
  ED 50: 0.08 µM
L1210 [8]
  Weight change: -1.09 g mouse-1
L1210 [9]
  Weight change: 0.39 g mouse-1
L1210 [10]
  Survivors: 0
L1210 [11]
  Survivors: 0
L1210 [12]
  Survival time: 14 days
L1210 [13]
  Survivors: 0
L1210 [14]
  Survivors: 0
L1210 [15]
  ILS at 50 mg/kg/day: 68%
L1210 [16]
  ILS at 75 mg/kg/day: 84%
L1210 [17]
  Survival time: 7 days
L1210 [18]
  Survival time: 14 days
L1210 [19]
  Survival time: 12 days
L1210 [20]
  ILS at 25 mg/kg/day: 65%
